This is an account of results in ChEMBL document CHEMBL3734704, “Synthesis and Biological Evaluation of Novel Bouchardatine Derivatives as Potential Adipogenesis/Lipogenesis Inhibitors for Antiobesity Treatment” (J Med Chem, 2015).

The source made the active and inactive calls. No cut-off for these calls is given here. Some results are limits rather than exact numbers.

A short description of data set [1]: Downregulation of C/EBP delta mRNA level in mouse 3T3L1 cells at 0.3 to 3 uM after 24 hrs by RT-PCR analysis. The class given is functional, cell-based. The conditions noted are these: 3T3-L1. In outline: (§1)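 3T3-L1 preadipocytes in adipogenic cocktail with compound (0.3-3.0 µM; 3 µM for the 2 h and 24 h time course). Total RNA extracted, cDNA made from 1 µg RNA with oligo primer, then PCR: 95 °C 10 min, 35 cycles of 95 °C 30 s, annealing 45 s, 72 °C 1 min, final 72 °C 10 min. Normalized to actin; n = 3.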

A short description of data set [2]: Decrease in triglyceride level in mouse 3T3L1 cells at 1 uM measured during 0 to 3 days by oil red O staining based microscopic analysis. The class given is functional, cell-based. Particulars: 3T3-L1. Summed up: (§2)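 3T3-L1 cells given 1 µM compound during day 0-3, 0-6, 0-9, 3-6, 3-9 or 6-9 of differentiation. On Day 9, intracellular lipid measured by TG assay (Triton lysate, GPO-POD kit, per protein) and by Oil Red O staining with microscopy; n = 3.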

The subject of data set [3] is HepG2. In words: Decrease in triglyceride level in human HepG2 cells at 1 uM after 24 hrs by GPO-POD assay in presence of 0.5 mM oleic acid sodium. Format: functional. Summed up: (§3)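 HepG-2 cells seeded, then after 24 h exposed to 0.5 mM oleic acid sodium plus compound (1 µM; dose series up to 10 µM) for 24 h, DMSO vehicle. Cells lysed in 0.2% Triton X-100 for 1 h, sonicated, centrifuged. Triglyceride measured by GPO-POD kit and cholesterol by kit, both normalized to BCA protein; n = 3.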

The nature of data set [4]: Decrease in triglyceride accumulation in mouse 3T3L1 cells at 10 uM for 3 days oil red O staining based microscopic analysis. The class given is functional, cell-based. Particulars: 3T3-L1. In outline: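 3T3-L1 cells differentiated from 2 days post-confluence with IBMX/dexamethasone/insulin cocktail for 3 days, then insulin medium to Day 6. Compounds at 1 and 10 µM added Day 0 for 3 days. Triglyceride read on Day 6 with Oil Red O (formaldehyde fixation, 30 min stain, isopropanol extraction, OD 510 nm); n = 3.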

A short description of data set [5]: Upregulation of LKB1 expression in mouse 3T3L1 cells at 3 uM after 2 and 24 hrs by western blot analysis. The class given is functional, cell-based. The conditions noted are these: 3T3-L1. Summed up:
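During 3T3-L1 differentiation with adipogenic cocktail, cells were treated with 3 µM compound for 10 min, 2 h or 24 h. Lysates in RIPA with protease/phosphatase inhibitors were run on SDS-PAGE and Western blotted. Proteins were normalized to GAPDH and expressed relative to the 10 min DMSO group, which was set at 100%; n = 3 independent experiments.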
Background: A western blot detects proteins with antibodies after separation by electrophoresis.

The nature of data set [6]: Downregulation of SREBP-1c mRNA level in mouse 3T3L1 cells at 3 uM after 24 hrs by RT-PCR analysis. Format: functional, cell-based. Particulars: 3T3-L1. Summed up: as §1
The subject of data set [7] is HepG2. In words: Decrease in cholesterol level in human HepG2 cells at 1 uM after 24 hrs by […] assay in presence of 0.5 mM oleic acid sodium. Format: functional. In outline: as §3
Data set [8] is described as follows: Decrease in triglyceride level in mouse 3T3L1 cells at 1 uM measured during 6 to 9 days by oil red O staining based microscopic analysis. Format: functional, cell-based. Particulars: 3T3-L1. Summed up:
as §2

A short description of data set [9]: Downregulation of SREBP-1c level in mouse 3T3L1 cells at 0.3 to 3 uM after 3 days by western blot analysis. The class given is functional, cell-based. The conditions noted are these: 3T3-L1. In outline: (§4)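 3T3-L1 preadipocytes incubated in adipogenic cocktail with or without compound (0.3, 1.0, 3.0 µM) for the stated periods. Protein levels measured by Western blot (RIPA lysis, PVDF, BSA block, primary 16 h at 4 °C, HRP secondary), normalized to GAPDH/Tubulin and expressed relative to controls; n = 3.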

Data set [10] relates to 3T3-L1. The experiment in a line: Induction of apoptosis in mouse 3T3L1 cells assessed as late apoptotic cells at 1 uM after 24 hrs by annexin-V-FITC and PI staining based flow cytometry (reference value: 0.03%). Format: functional. Background: A flow cytometer gives signals particle by particle.
Data set [11] in a line: Downregulation of CaMKKalpha expression in mouse 3T3L1 cells by western blot analysis. The class given is functional, cell-based. Particulars: 3T3-L1.
A short description of data set [12]: Downregulation of C/EBP beta mRNA level in mouse 3T3L1 cells at 0.3 to 3 uM after 24 hrs by RT-PCR analysis. The class given is functional, cell-based. Particulars: 3T3-L1. Summed up:
as §1

The nature of data set [13]: Cytotoxicity against mouse 3T3L1 cells preadipocytes assessed as cell viability at 1 to 10 uM for 24, 48 and 72 hrs by LDH release assay relative to control. The conditions noted are these: 3T3-L1 preadipocyte cells. (In general: LDH leaks from cells whose membrane has failed.)
The test system of data set [14] is HepG2. In words: Decrease in triglyceride level in human HepG2 cells at 10 uM after 24 hrs by GPO-POD assay in presence of 0.5 mM oleic acid sodium. Format: functional. In outline:
as §3

Data set [15] relates to 3T3-L1. The experiment in a line: Induction of apoptosis in mouse 3T3L1 cells assessed as early apoptotic cells at 0.3 uM after 24 hrs by annexin-V-FITC and PI staining based flow cytometry (reference value: 0.56%). Format: functional.
Data set [16] can be described thus: Downregulation of ACC level in mouse 3T3L1 cells after 6 days by western blot analysis. The class given is functional, cell-based. The conditions noted are these: 3T3-L1. Summed up:
as §4

Data set [17] is described as follows: Decrease in triglyceride level in mouse 3T3L1 cells at 1 uM measured during 3 to 6 days by oil red O staining based microscopic analysis. The class given is functional, cell-based. Particulars: 3T3-L1. Summed up: as §2
In data set [18] the target is T1, Serine/threonine-protein kinase STK11 (Mus musculus) (UniProt Q9WTK7).
T1 sequence (whole entry): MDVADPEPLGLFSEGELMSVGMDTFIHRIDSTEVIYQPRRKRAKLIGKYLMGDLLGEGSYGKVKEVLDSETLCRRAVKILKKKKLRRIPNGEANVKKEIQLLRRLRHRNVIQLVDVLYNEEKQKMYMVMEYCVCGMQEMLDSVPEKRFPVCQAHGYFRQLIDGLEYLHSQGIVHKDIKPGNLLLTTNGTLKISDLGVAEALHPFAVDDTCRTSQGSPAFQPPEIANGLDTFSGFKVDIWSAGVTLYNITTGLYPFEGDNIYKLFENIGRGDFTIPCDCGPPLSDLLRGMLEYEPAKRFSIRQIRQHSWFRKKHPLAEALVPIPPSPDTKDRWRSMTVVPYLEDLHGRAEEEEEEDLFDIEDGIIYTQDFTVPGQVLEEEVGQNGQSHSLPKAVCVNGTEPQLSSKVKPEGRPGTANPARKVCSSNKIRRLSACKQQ
In words: Activation of LKB1-mediated AMPK in mouse 3T3L1 cells assessed as increase in phophorylated AMPK alpha at Thr 172 residue level at 3 uM after 10 mins by western blot analysis. Format: cell-based. The conditions noted are these: 3T3-L1. In outline:
(§5)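 3T3-L1 preadipocytes held in adipogenic cocktail with or without compound at 3 µM, time course (10 min, 2 h, 24 h) during differentiation. Lysis in RIPA with protease/phosphatase inhibitors, SDS-PAGE, PVDF, BSA block, primary antibody 16 h at 4 °C, HRP secondary. Bands normalized to GAPDH, with the 10 min DMSO group set as 100%; n = 3.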

A short description of data set [19]: Downregulation of C/EBP delta mRNA level in mouse 3T3L1 cells at 3 uM after 2 and 24 hrs by RT-PCR analysis. Format: functional, cell-based. The conditions noted are these: 3T3-L1. Summed up: as §1
Data set [20] addresses T1, Serine/threonine-protein kinase STK11 (Mus musculus). In words: Activation of LKB1-mediated AMPK in mouse 3T3L1 cells assessed as increase in phophorylated AMPK alpha at Thr 172 residue level at 3 uM by western blot analysis. Particulars: 3T3-L1, TDE = time-dependent effect. The class given is cell-based. Summed up: as §5
The nature of data set [21]: Downregulation of PPAR-gamma mRNA level in mouse 3T3L1 cells at 3 uM after 24 hrs by RT-PCR analysis. The class given is functional, cell-based. The conditions noted are these: 3T3-L1. In outline: as §1

On to `O=Cc1c(-c2nc(NCCN3CCCC3)c3ccccc3n2)[nH]c2ccccc12`, for which the inhibition result in data set [1], in [6], in data set [9], in [11], in [12] and in data set [19] was “Active” throughout. Besides, in [21], the inhibition entry is “Active”. Besides, the inhibition in data set [2] was 85%; in [4], 94.9%; in [8], 60%; in [16], “Dose-dependent effect”; in [17], 80%. In addition, the “inhibition (INH)” value in the data set on HepG2 [3] is listed as 70%; in the data set with HepG2 [7], less than 10%; in the data set with HepG2 [14], 32%. Moreover, the outcome in data set [5] and in data set [18] was Active. Also, the Activity with 3T3-L1 [10] was 0.25%; with 3T3-L1 [15] it was 1.58%; in [20], “tde”. Moreover, in [13], the viability at 72 h, 10 µM stood at 83%.

What is called inhibition is the relative decrease from the control value, in per cent. The term viability denotes the share of living cells, or the viability signal relative to a control.
